# Screens (PubChem BioAssay)
# mIAP activ – increases mouse intestinal alkaline phosphatase activity | muIAP, CDP-Star luminescence, 30 min; stronger effect = higher value; 1 = vehicle-only enzyme signal, 0 = enzyme-free wells | activation factor at 10 µM | 330,000 compounds, 0.24% hits;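 active means activation factor of at least 2 at 20 µM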
#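 System: Mouse IAP enzyme | Also added: CDP-Star substrate | Dosing: Compounds dispensed in DMSO | Schedule: 30 min enzyme-substrate-compound incubation at room temperature | Technique: Chemiluminescence readout | Control set: DMSO-only wells and no-enzyme negative control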
# hIAP block – human IAP inhibition; purified IAP, CDP-Star luminescence, 30 min; 330,000 compounds, 0.12% hits; inhibition, % at 10 µM; P09923; AID 2544;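 active means inhibition reaching a set limit with compound at 10 µM in the primary screen, cut at about 35% in these data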;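 further: plate controls were DMSO wells with enzyme for no effect and no-enzyme buffer wells for full effect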
# Target sequence (P09923 whole entry, looked up): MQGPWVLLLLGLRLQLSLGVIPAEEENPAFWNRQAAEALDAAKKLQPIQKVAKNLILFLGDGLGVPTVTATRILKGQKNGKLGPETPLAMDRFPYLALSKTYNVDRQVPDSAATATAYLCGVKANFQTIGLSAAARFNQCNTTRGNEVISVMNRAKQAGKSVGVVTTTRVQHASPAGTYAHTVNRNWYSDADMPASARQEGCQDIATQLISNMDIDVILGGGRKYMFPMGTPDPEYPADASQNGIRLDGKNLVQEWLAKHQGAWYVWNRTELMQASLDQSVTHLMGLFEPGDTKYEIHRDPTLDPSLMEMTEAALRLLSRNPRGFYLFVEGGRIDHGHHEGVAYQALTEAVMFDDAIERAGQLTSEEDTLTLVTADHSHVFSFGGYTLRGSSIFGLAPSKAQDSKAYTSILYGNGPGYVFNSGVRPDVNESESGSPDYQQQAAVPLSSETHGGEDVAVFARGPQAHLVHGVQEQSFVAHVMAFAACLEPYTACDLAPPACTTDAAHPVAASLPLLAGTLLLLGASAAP
# bIAP inh – blocks bovine intestinal alkaline phosphatase activity; purified bovine IAP, CDP-star luminescence, 30 min; inhibition, % at 20 µM; 190,000 tested, under 10 active; AID 1019;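 active means over 50% inhibition of intestinal alkaline phosphatase at 20 µM in the single-dose screen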
#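 Assay system: bovine IAP enzyme; medium: DEA buffer 100 mM, pH 9.8, with MgCl2 1.0 mM, ZnCl2 0.02 mM; doses: 20 µM single dose; incubation: enzyme reaction for 30 min at room temperature; detection: CDP-star luminescence signal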
# mIAP inh – blocks mouse intestinal alkaline phosphatase; purified mouse IAP, CDP-Star luminescence, 30 min; inhibition, % at 10 µM; 330,000 compounds, 0.2% hits; AID 2806;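 active means inhibition of at least 40% at 10 µM in the primary screen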;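 further: plate controls were DMSO with enzyme for no effect and no enzyme wells for full effect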
# bIAP activator – increases bovine intestinal alkaline phosphatase activity | 200,000 compounds, 0.17% hits | purified bovine IAP, CDP-star luminescence, 30 min; stronger effect = higher value; fold of DMSO-control signal, blank-subtracted | AID 1016 | activation factor at 20 µM;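 active means activation factor of 2 or more at 20 µM, a signal rise over negative controls twice the positive control's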
# hIAP act – increases human intestinal alkaline phosphatase activity | P09923 | purified human IAP, CDP-Star luminescence, 30 min; stronger effect = higher value; 1 = vehicle-only enzyme, 0 = enzyme-free background | activation factor at 10 µM | 330,000 compounds, 0.16% hits;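 active means activation factor of the enzyme at least 2-fold when tested at 20 µM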
# * hit, by the source's call; i = inactive; x = no result shown. This is a sample that favours compounds with a hit; in the whole collection about 0.79% have one here.
SMILES,mIAP activ,hIAP block,bIAP inh,mIAP inh,bIAP activator,hIAP act
CN1CCS/C1=C/C=C1\SC(=S)N(CC(=O)O)C1=O,0.7,27,x,30,0.4,0.73
COC(=O)c1ccc2c(c1)C(C)(C)C(/C=C/c1ccc(O)cc1)=[N+]2C,0.89,50*,x,12,0.2,0.5
S=C(Nc1ccc(Oc2ccc(NC(=S)NC3CCCCC3)cc2)cc1)NC1CCCCC1,2.4*,2,-39,-142,1.4,0.98
C#CCOCCOCCOCCNc1nc(N2CCOCC2)nc(N2CCN(C(=O)CCCCCCCCCCNC(=O)[C@@H](CCSC)n3cc(CCO)nn3)CC2)n1,1.3,3,x,-27,x,0.97
CCOC(=O)c1sc(NC(=O)Nc2ccccc2Cl)cc1C,3.2*,3,4,-221,1,0.97
CCCCN(C(=O)NCCCCCCNC(=O)N(CCCC)C1CCS(=O)(=O)C1)C1CCS(=O)(=O)C1 (stereo unspecified),0.96,-4,x,4,x,1
COc1cccc(NC2=NC3(CCCCC3)N=C(N)N2)c1,1.5,-2,-332,-54,4.3*,1
CN(C)c1nc(N(C)C)n(Cc2c(Cl)cccc2Cl)n1,0.94,-8,-7,6,1.1,1.1
COc1ccc(NC(=O)CSc2nc(O)cc(=O)n2-c2ccc(OC)cc2)cc1,0.96,0,x,4,x,1
CCOc1ccc(NC(=O)CN(C)C(=O)C2=COCCO2)cc1OCC,0.98,-30,x,2,x,1.3
C=CCN1C2CCCC1CC(NC(=O)Nc1cc(C)cc(C)c1)C2 (stereo unspecified),1.7,-38,-96,-69,2*,1.4
Cc1ccc(NC(=O)Cc2csc(-c3ccccc3)n2)cc1F,1,36*,-2,-2,1,0.65
O=C(NCCc1c[nH]c2ccccc12)Nc1cccc2ccccc12,2.3*,2,22,-132,0.8,0.97
Clc1ccc(/C=N/Nc2ncnc3nc[nH]c23)cc1,1,-123,x,-1,x,2.2*
Cc1ccc(Cl)cc1NC(=S)NCCCSC1CCCCC1,3.1*,-4,x,-211,0.4,1
C/C(=N\NC(=O)C1CC1)c1ccc(C)cc1C,1,0,x,-3,x,1
COc1ccc(Cl)cc1NC(=O)C(C)N1CCN(C/C=C/c2ccccc2)CC1 (stereo unspecified),1.1,18,-234,-12,3.3*,0.82
S=C(Nc1ccc(Oc2ccccc2)cc1)NC1CCCCC1,3.5*,4,6,-250,0.9,0.96
CC(CN)(NS(=O)(=O)c1ccccc1)c1ccccc1 (stereo unspecified),0.97,0,x,3,x,1
Cc1nnc2n1CCCCC2,1,-2,x,-1,x,1
COc1ccc(-n2ncc3c2CC(C)(C)CC3NC(=O)CCn2cncn2)cc1 (stereo unspecified),1,30,x,-1,x,0.7
O=C1C[C@@H](c2ccccc2)Oc2cc(O)cc(O)c21,0.94,12,x,6,x,0.88
COc1cccc(CNC(=O)CCC2CCCN(C(=O)c3cc(C4CC4)[nH]n3)C2)c1 (stereo unspecified),1.1,-32,-123,-10,2.2*,1.3
CCOC(=O)CSc1n[nH]c(-c2ccco2)n1,0.93,-3,5,7,1,1
CC(C)n1c(C(O)c2ccc3c(c2)OCO3)nc2ccccc21 (stereo unspecified),1,12,-165,0,2.6*,0.88
SMILES,mIAP activ,hIAP block,bIAP inh,mIAP inh,bIAP activator,hIAP act
CCc1cc(=O)[nH]c(-n2[nH]c(-c3ccccc3)cc2=O)n1,0.69,-94,-42,31,1.4,1.9
COc1cc(/C=C2\SC(=S)N(NC(=O)c3cccc(O)c3)C2=O)ccc1O,0.71,26,x,29,x,0.74
CC1(C)OC(c2ccccc2)=C/C(=C/C=C2C(=O)c3ccccc3C2=O)O1,0.77,49*,27,23,0.7,0.51
S=C(Nc1ccc(Cl)cc1)NC1CCCCC1,1.8,9,x,-81,x,0.91
Cc1cc(C)cc(NC(=S)NC2CC3CCCC(C2)N3C2CC2)c1 (stereo unspecified),2.3*,-25,-44,-131,1.4,1.2
Cc1nnc(NC(=O)c2ccc(S(=O)(=O)N3CCOCC3)cc2)s1,1.1,-3,x,-9,x,1
COc1ccc(NC(=O)Nc2ccc3c(c2)C(=O)N([C@H](C)CO)C[C@H](C)[C@@H](CN(C)C(=O)Nc2ccc(C(F)(F)F)cc2)O3)cc1,2.1*,-12,x,-111,x,1.1
C=CCn1c(CNC(=O)c2ccccc2F)nnc1SCc1nc2ccccc2c(=O)[nH]1,0.94,8,6,6,0.9,0.92
NC1=NC(c2ccc(Br)cc2)n2c(nc3ccccc32)N1 (stereo unspecified),1.1,3,-94,-7,1.9,0.97
Cc1nc2ccccc2c(=O)n1/N=C/c1ccccc1OC(F)F,0.93,3,x,8,x,0.97
CC1CCCCN1C(=O)CSc1nnc(Cc2ccccc2)n1C (stereo unspecified),1,12,-108,-2,2.1*,0.88
Cc1ccc(NC(=S)Nc2ccc(OC(F)F)c(Cl)c2)cc1Cl,x,x,22,x,0.8,x
O=C(Nc1cccc(Cl)c1)NC1(C(=O)NCc2cccs2)CCCCC1,2.2*,-14,-6,-121,1.1,1.1
CN1C(=O)NC(c2ccc(Cl)cc2)C2=C1CC(C)(C)CC2=O (stereo unspecified),0.98,13,x,2,x,0.87
CCCN(CCC)CC(O)CN1C(=O)NC(C)(C)C1=O (stereo unspecified),0.93,19,15,7,0.9,0.81
CNC[C@@H]1Oc2ccc(NC(=O)Nc3ccccc3)cc2C(=O)N([C@@H](C)CO)C[C@H]1C,2.3*,-8,x,-132,x,1.1
COc1cccc(NC(=O)CSc2nc3ccccc3c(=O)n2CCCC(=O)NCC2CCCO2)c1 (stereo unspecified),1,-17,x,-1,x,1.2
CCN(CC)CCCNC(=O)CNC(=S)N(CCCN1CCOCC1)Cc1cccs1,1.1,-14,-112,-6,2.1*,1.1
CC(C)NC(=O)N(C)C[C@H]1Oc2ccc(NC(=O)Nc3ccc(C(F)(F)F)cc3)cc2C(=O)N([C@H](C)CO)C[C@@H]1C,2.4*,-7,x,-139,x,1.1
CNC[C@H]1Oc2ccc(NC(=O)Nc3ccc4c(c3)OCO4)cc2C(=O)N([C@H](C)CO)C[C@@H]1C,2.2*,-4,x,-116,x,1
S=C(Nc1ccc(Cl)cc1)NC1CC2CCC(C1)N2Cc1ccccc1 (stereo unspecified),2.3*,-26,-15,-126,1.1,1.3
COc1ccccc1N1CCN(C(=O)c2ccccc2N(C)S(=O)(=O)c2ccc(C)cc2)CC1,1,-15,x,-2,x,1.2
COc1ccc(NC(=O)Nc2ccc3c(c2)C(=O)N([C@H](C)CO)C[C@H](C)[C@@H](CN(C)C(=O)Nc2ccc(OC)cc2)O3)cc1,2.3*,2,x,-134,x,0.98
Cc1cccc(CNC(=O)CC2C(=O)NCCN2C2CCCC2)c1 (stereo unspecified),0.98,-9,x,2,x,1.1
